Assay results collected from several papers.
Protocols differ between the studies behind these lines.
Target: Interleukin-1 receptor-associated kinase 4 (IRAK4, Homo sapiens, UniProt Q9NWZ3)
Sequence (Q9NWZ3 1-460, as in one of the studies): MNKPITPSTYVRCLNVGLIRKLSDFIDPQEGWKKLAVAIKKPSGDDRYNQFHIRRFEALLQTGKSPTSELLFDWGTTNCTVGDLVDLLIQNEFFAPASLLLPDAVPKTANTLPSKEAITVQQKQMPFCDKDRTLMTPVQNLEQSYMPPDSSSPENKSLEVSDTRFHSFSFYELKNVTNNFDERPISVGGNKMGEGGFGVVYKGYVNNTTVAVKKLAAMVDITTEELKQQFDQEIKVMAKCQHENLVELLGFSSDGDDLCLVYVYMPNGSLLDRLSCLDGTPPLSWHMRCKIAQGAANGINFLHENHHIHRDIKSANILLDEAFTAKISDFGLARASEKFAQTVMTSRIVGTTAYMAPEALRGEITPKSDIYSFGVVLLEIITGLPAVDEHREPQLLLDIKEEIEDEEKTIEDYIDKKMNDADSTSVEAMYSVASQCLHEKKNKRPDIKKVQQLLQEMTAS

Structure (SMILES)	assay	setting	endpoint	value
COc1cc2ncnc(Nc3ccc(Oc4ccccc4)cc3C)c2cc1OC	enzyme activity, inhibitor	1 µM	inhibition	0%
COc1cc2nccc(Oc3ccc(NC(=O)c4c5n(n(-c6ccc(F)cc6)c4=O)CCCC5)cc3)c2cc1OC	enzyme activity, inhibitor	0.1 µM	inhibition	-19%
Cc1cc(NC(=O)c2cccc3cc(-c4cccc5[nH]nc(N)c45)ccc23)ccc1F	enzyme activity, inhibitor	0.1 µM	activity vs control	99%
CS(=O)(=O)N1CCCC(NC(=O)[C@H](CCC2CCCCC2)NC(=O)c2ccc(CNC(=O)c3cnc4ccccn34)cc2)C1 (some centres unmarked)	cell-free assay, competition with immobilised ligand	0.1 µM	remaining binding	100%
COc1cc(/C=C/C(=O)CC(=O)/C=C/c2ccc(O)c(OC)c2)ccc1O	enzyme activity, inhibitor	1 µM	activity vs control	71%
Cc1cc(C)c(-n2ccn3nc(-c4cccnc4)cc23)cc1NC(=O)c1cc(C#N)cc(S(F)(F)(F)(F)F)c1	cell-free assay, competition with immobilised ligand	0.1 µM	remaining binding	100%
Oc1cccc(-c2nc(N3CCOCC3)c3oc4ncccc4c3n2)c1	enzyme activity, inhibitor	10 µM	remaining activity	119%
CCCS(=O)(=O)Nc1ccc(F)c(C(=O)c2c[nH]c3ncc(-c4ccc(Cl)cc4)cc23)c1F	enzyme activity, inhibitor	1 µM	inhibition	< 10%
COc1ccc(COc2ccc(Cc3cnc(N)nc3N)cc2OC)cc1	cell-free assay	0.5 µM	remaining signal	110%
CC/C(=N\NC(=O)NCc1cccc(O)c1)c1ccc(O)c(C)c1O	enzyme activity, inhibitor	0.1 µM	inhibition	-0.4%
O=C1Nc2ccc(Cl)cc2C1=Cc1cc(Cl)c(O)c(Cl)c1	cell-free assay	0.5 µM	remaining signal	101%
O=C(Nc1cnn(-c2csc(C(=O)NC3COC3)c2)c1)Nc1ccccc1Cl	enzyme activity, inhibitor	5 µM	remaining activity	92.1%
CCc1ccccc1C(=O)Nc1n[nH]c2c(C)c(F)c(C3C(C#N)=C(C)N(C)C(C)=C3C#N)cc12	cell-free assay, competition with immobilised ligand	1 µM	remaining binding	100%
COc1cc2c(Nc3ccc(Br)cc3F)ncnc2cc1OCC1CCN(C)CC1	cell-free assay	0.5 µM	remaining signal	35.3%
COc1cc(Cl)c(C(=O)N[C@@H](CN[C@H]2CC[C@@H](N)CC2)Cc2ccc(C#N)cc2)cc1-c1ccc(CN[C@H](C)c2ccc(C)cc2)o1	enzyme activity, inhibitor	1 µM	remaining activity	89%
O=C1NC(=O)c2cc(Nc3ccc(F)cc3)c(Nc3ccc(F)cc3)cc21	cell-free assay	0.5 µM	remaining signal	98.1%
Nc1ncnc2occ(-c3ccc(NC(=O)Nc4cc(C(F)(F)F)ccc4F)cc3)c12	cell-free assay, inhibitor	20 µM	remaining signal	46%
CC(C)(O)[C@H]1CC[C@H](Nc2ccc3ncc(-c4cccc(C(F)(F)F)c4)n3n2)CC1	enzyme activity, inhibitor	1 µM	remaining activity	64.2%
C[C@H](c1cccc(C#N)c1)n1cc(Cl)cc(C(N)=O)c1=N	cell-free assay, competition with immobilised ligand	1 µM	remaining binding	82%
Cc1ccc(NC(=O)c2ccc(C)c(C(F)(F)F)c2)cc1C#Cc1nn(C2CCC(O)CC2)c2ncnc(N)c12 (centres unmarked)	cell-free assay	10 µM	remaining signal	101%
FC(F)(F)Oc1cccc(-c2cnc3ccc(-c4ccncc4)nn23)c1	enzyme activity, inhibitor, radiometric	1 µM	activity vs control	12%
CCC(=O)N[C@H]1CC[C@@H](C(=O)N(C)c2ccc(-c3nc4ccccc4o3)cc2)C1	cell-free assay, competition with immobilised ligand	1 µM	remaining binding	87%
O=C(CSc1nc2nccnc2c(=O)n1CCc1ccccc1)Nc1nccs1	enzyme activity, inhibitor	10 µM	inhibition	10%
CO[C@@H](C)c1c(Nc2ccc([C@H](N(C)C(=O)C3CCS(=O)(=O)CC3)C(F)(F)F)cc2)cnc2cc(Cl)nn12	cell-free assay, competition with immobilised ligand	1 µM	remaining binding	88%
CCN(CC)CCNC(=O)c1c(C)[nH]c(/C=C2\C(=O)Nc3ccc(F)cc32)c1C	enzyme activity, inhibitor	10 µM	inhibition	89%
CNCc1ccccc1-c1csc([C@@H](C)Nc2nc(C)nc3cc(OC)c(OC)cc23)c1	cell-free assay, competition with immobilised ligand	1 µM	remaining binding	76%
CC(C)(C)c1nc2c(s1)c1nc(N)ncc1c1ccc(NS(=O)(=O)c3c(F)cccc3F)c(F)c12	enzyme activity, inhibitor, radiometric	1 µM	remaining activity	90%
c1ccc(N2CCN(Cc3nc4ccccc4[nH]3)CC2)nc1	binding, competition with immobilised ligand	1 µM	remaining binding	100%
CN(C)C1CCN(CC#Cc2nn(C3CCCC3)c3nc(NCc4ccccc4)ncc23)C1 (centres unmarked)	enzyme activity, inhibitor, FRET	1 µM	inhibition	3%
